The target of assay [1] is T1, Tyrosine-protein phosphatase non-receptor type 1 (Homo sapiens, UniProt P18031).
T1 sequence (P18031 whole entry): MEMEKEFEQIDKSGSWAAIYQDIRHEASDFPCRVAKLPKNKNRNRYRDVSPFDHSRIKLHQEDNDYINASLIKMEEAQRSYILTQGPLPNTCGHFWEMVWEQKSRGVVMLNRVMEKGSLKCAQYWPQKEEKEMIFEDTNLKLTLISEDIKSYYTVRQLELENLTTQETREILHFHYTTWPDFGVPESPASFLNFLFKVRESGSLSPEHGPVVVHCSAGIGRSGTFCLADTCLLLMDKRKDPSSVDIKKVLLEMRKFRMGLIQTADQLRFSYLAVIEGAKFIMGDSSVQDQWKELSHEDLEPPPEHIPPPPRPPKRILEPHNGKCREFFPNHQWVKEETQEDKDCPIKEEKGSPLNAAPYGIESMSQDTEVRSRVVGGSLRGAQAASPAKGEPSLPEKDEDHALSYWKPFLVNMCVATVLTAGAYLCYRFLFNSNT
Nature of the assay: Inhibition of human recombinant GST-tagged PTP1B expressed in Escherichia coli BL21 (DE3) using pNPP as substrate measured for 2 mins by colorimetric analysis.

In assay [2] the target is T2, Tyrosine-protein phosphatase non-receptor type 1 (Homo sapiens) (UniProt P18031).
T2 sequence (whole entry): T1 sequence (P18031 whole entry)
The experiment in a line: Potency index, ratio of IC50 of oleanolic acid to IC50 of compound inhibition of human recombinant GST-tagged PTP1B expressed in Escherichia coli BL21 (DE3) using pNPP as substrate measured for 2 mins by colorimetric analysis.

Assay [3] addresses T3, Receptor-type tyrosine-protein phosphatase F (Homo sapiens, UniProt P10586). Nature of the assay: Inhibition of human recombinant GST-tagged LAR (catalytic domain 1275 to 1613 residues) expressed in Escherichia coli BL21 (DE3) using pNPP as substrate measured for 2 mins by colorimetric analysis.
For assay [4], the target named is T2, Tyrosine-protein phosphatase non-receptor type 1 (Homo sapiens). Nature of the assay: Inhibition of human recombinant GST-tagged PTP1B expressed in Escherichia coli BL21 (DE3) using pNPP as substrate incubated for 4 to 16 mins and measured for 2 mins by colorimetric analysis. As to conditions: TDE = time-dependent effect. In outline:
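pNPP used as the phosphatase substrate, with the enzyme assay following earlier published work. IC50 obtained by regression analysis and reported as mean ± SD of three replications.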

Assay [5] has the same target. Nature of the assay: Competitive inhibition of human recombinant GST-tagged PTP1B expressed in Escherichia coli BL21 (DE3) using pNPP as substrate assessed as increase in Km value measured for 2 mins by colorimetric analysis.
For assay [6] the target is unchanged. Nature of the assay: Competitive inhibition of human recombinant GST-tagged PTP1B expressed in Escherichia coli BL21 (DE3) using pNPP as substrate assessed as unchanged Vmax value measured for 2 mins by colorimetric analysis.
In assay [7] the target is T1, Tyrosine-protein phosphatase non-receptor type 1. The experiment in a line: Competitive inhibition of human recombinant GST-tagged PTP1B expressed in Escherichia coli BL21 (DE3) using pNPP as substrate assessed as inhibitor constant measured for 2 mins by colorimetric analysis.
Another assay concerns Pseudomonas aeruginosa. Nature of the assay: Antibacterial activity against Pseudomonas aeruginosa 2742 assessed as reduction in bacterial cell growth incubated for 24 hrs by ELISA. It counts as functional. Particulars: Pseudomonas aeruginosa, 2742, 24 h. In outline:
(§1)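 MIC determined by serial dilution in 96-well microtiter plates. Strains used were E. coli 1924 and P. aeruginosa 2742 (Gram-negative), S. mutans 3289 (Gram-positive) and the fungus C. albicans 7535. Gatifloxacin, moxifloxacin, norfloxacin and oxacillin served as antibacterial reference agents, and fluconazole as the antifungal reference.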
A general note: An ELISA detects its analyte on a solid surface through an enzyme-linked reagent.

A further assay relates to Candida albicans. The experiment in a line: Antifungal activity against Candida albicans 7535 assessed as reduction in bacterial cell growth incubated for 24 hrs by ELISA. It counts as functional. Particulars: Candida albicans, 7535, 24 h. In outline: as §1
Assay [8] has as its system Staphylococcus aureus. The experiment in a line: Antibacterial activity against Methicillin-resistant Staphylococcus aureus CCARM 3506 assessed as reduction in bacterial cell growth incubated for 24 hrs by ELISA. It counts as functional. As to conditions: CCARM 3506, 24 h. In outline:
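MICs determined by serial dilution in 96-well microtiter plates. The strain panel included Gram-positive S. aureus strains and multidrug-resistant clinical isolates. Gatifloxacin, moxifloxacin, norfloxacin and oxacillin served as antibacterial positive controls.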

The target of assay [9] is T3, Receptor-type tyrosine-protein phosphatase F. Nature of the assay: Inhibition of human recombinant GST-tagged LAR (catalytic domain 1275 to 1613 residues) expressed in Escherichia coli BL21 (DE3) using pNPP as substrate at 20 ug/ml measured for 2 mins by colorimetric analysis. In outline:
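Single-concentration screen at 20 µg/mL in the pNPP phosphatase assay.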

For assay [10], the system named is Staphylococcus aureus. Nature of the assay: Potency index, ratio of MIC of gatifloxacin to MIC of compound for antibacterial activity against Staphylococcus aureus KCTC503 assessed as reduction in bacterial cell growth incubated for 24 hrs by ELISA. It counts as functional.

We go through three compounds from ChEMBL document CHEMBL4346701, “Synthesis and biological evaluation of tryptophan-derived rhodanine derivatives as PTP1B inhibitors and anti-bacterial agents” (Eur J Med Chem, 2019).

≈ marks a conversion by molar mass, not a printed value. Calls of active or inactive are those of the source.

T3 sequence (P10586 whole entry, the tested form may be a part): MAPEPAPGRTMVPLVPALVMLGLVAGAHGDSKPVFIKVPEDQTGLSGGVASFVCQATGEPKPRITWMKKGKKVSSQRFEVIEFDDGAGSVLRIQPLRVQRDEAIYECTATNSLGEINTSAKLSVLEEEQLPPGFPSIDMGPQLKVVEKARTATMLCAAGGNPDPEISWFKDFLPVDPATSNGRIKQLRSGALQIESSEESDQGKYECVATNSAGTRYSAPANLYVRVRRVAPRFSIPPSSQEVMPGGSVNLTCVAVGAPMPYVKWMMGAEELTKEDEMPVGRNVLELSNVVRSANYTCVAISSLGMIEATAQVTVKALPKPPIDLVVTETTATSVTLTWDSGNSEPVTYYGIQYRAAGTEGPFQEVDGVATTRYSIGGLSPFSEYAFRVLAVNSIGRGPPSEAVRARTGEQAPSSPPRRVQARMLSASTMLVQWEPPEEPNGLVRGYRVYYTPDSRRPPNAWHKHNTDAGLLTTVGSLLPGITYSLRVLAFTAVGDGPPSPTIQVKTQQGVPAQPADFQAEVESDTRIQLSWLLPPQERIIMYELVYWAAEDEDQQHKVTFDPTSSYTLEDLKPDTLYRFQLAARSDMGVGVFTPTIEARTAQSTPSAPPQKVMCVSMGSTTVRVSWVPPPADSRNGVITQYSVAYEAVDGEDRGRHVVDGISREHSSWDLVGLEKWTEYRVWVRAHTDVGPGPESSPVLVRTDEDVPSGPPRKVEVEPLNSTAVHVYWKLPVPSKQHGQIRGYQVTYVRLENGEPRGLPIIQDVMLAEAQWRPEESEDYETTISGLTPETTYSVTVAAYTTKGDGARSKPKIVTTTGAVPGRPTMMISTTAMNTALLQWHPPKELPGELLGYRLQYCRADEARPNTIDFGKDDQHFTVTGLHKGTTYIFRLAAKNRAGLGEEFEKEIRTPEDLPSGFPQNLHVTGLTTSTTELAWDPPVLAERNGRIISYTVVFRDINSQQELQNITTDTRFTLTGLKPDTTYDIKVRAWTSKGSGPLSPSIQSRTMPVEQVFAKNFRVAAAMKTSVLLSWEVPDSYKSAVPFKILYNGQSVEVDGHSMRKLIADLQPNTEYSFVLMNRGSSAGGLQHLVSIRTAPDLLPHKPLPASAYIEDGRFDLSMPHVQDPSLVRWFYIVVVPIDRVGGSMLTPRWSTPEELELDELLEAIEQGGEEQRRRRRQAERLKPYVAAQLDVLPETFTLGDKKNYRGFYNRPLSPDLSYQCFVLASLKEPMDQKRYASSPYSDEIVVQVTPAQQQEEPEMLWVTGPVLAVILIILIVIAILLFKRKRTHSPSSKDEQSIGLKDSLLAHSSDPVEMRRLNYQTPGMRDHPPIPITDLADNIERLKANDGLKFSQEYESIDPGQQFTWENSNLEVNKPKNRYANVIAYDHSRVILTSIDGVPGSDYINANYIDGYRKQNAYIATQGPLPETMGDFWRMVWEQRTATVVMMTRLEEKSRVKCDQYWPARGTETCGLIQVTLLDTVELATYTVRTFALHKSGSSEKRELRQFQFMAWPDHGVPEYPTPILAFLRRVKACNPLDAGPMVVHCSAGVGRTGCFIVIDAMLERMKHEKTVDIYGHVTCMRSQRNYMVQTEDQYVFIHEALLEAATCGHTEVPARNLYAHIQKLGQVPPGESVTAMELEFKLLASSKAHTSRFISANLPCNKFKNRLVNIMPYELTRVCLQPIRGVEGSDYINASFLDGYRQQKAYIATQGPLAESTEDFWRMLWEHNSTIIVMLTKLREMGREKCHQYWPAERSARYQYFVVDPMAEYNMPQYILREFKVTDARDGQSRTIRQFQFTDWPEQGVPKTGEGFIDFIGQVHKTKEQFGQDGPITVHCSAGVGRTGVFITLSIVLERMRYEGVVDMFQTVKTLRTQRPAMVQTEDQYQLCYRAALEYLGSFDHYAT

As usually defined, the IC50 is the concentration that gives 50% inhibition. A word on the Ki: it is a measure of affinity in units of concentration, obtained from inhibition or displacement. As usually defined, the MIC is the smallest concentration in the dilution series that meets the test's criterion for growth inhibition. With `O=C(O)C(Cc1c[nH]c2ccccc12)N1C(=O)/C(=C/c2ccc3cc(OCc4ccc(Br)cc4)ccc3c2)SC1=S` (stereo unspecified), the IC50 in assay [1] is 360 nM; in [3], 29100 nM. The Ratio IC50 in assay [2] came out at 8. For the same compound, the inhibition result in assay [4] is “Tde”. For the same compound, the inhibition entry in [5] and in assay [6] was “Active” in each case. Moreover, the Ki in assay [7] turned out to be 70 nM. Also, the minimal inhibitory concentration (MIC) was above 64 µg/mL in the assay on Pseudomonas aeruginosa, above 64 µg/mL in the assay on Candida albicans and 4 µg/mL (≈ 6.22 µM) in the assay with Staphylococcus aureus [8].
With `Cc1ccc(COc2ccc3cc(/C=C4\SC(=S)N(C(Cc5c[nH]c6ccccc56)C(=O)O)C4=O)ccc3c2)cc1` (stereo unspecified), the IC50 in [1] came out at 640 nM. In addition, in [9], the inhibition entry is “inactive”. The minimum inhibitory concentration (MIC) was above 64 µg/mL with Pseudomonas aeruginosa, above 64 µg/mL with Candida albicans and 8 µg/mL (≈ 13.8 µM) with Staphylococcus aureus [8]. Moreover, the Ratio in the assay with Staphylococcus aureus [10] came to 2.
On to `O=C(O)C(Cc1c[nH]c2ccccc12)N1C(=O)/C(=C/c2ccc3cc(OCc4ccc(Cl)cc4Cl)ccc3c2)SC1=S` (stereo unspecified), for which the IC50 in assay [1] came out at 540 nM. In [9], the inhibition entry is “inactive”. For the same compound, the MIC in the assay with Pseudomonas aeruginosa was above 64 µg/mL; in the assay on Candida albicans it was above 64 µg/mL; in the assay with Staphylococcus aureus [8], 8 µg/mL (≈ 12.6 µM).
